The list is not random: actives were taken first. Their share in the collection is about 1.7%.
Rtt109 HAT inh = inhibitors of C. albicans Rtt109/Vps75 HAT, primary screen, biochemical, ThioGlo CoA-SH fluorescence, plate reader; Histone acetyltransferase RTT109 (Candida albicans (strain SC5314 / ATCC MYA-2876)), …; purified Rtt109/Vps75, 4 h; inhibition, % at 34.9 µM; hit rate 0.16% among 330,000; AID 540336, 2011;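 active = inhibition of at least 50% in every replicate; inconclusive = best replicate reaches 50% inhibition but some replicates fall short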
Target sequence (Q5AAJ8 whole entry, looked up): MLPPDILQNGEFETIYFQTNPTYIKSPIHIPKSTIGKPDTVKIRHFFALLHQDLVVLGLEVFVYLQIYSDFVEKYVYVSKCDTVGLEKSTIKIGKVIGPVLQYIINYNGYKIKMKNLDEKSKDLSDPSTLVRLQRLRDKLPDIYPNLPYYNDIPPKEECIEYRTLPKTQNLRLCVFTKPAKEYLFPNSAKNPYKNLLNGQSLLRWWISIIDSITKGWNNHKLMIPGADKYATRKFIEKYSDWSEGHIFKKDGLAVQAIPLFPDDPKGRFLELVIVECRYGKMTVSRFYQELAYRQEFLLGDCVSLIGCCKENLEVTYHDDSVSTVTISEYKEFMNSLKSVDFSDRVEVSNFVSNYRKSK
PfHsp90 set2 = growth inhibition of PfHsp90-expressing yeast, primary screen, antimalarial PfHsp90 inhibitor project, S. cerevisiae, BacTiter-Glo luminescence, single point, set 2 | BacTiter-Glo ATP, 48 h; yeast lacking PDR1 and PDR3 efflux regulators | inhibition, % at 9.4 µM | hit rate 0.32% among 310,000 | AID 504621, 2011;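 active = every replicate shows inhibition above about 80%, whatever the replicate mean, limit read from the data; inconclusive = mean inhibition reaches the set limit but some replicate falls short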
SKKanGAS inh = S. pyogenes SKKanGAS growth inhibitors in kanamycin, primary screen, streptokinase expression inhibitor project, SKKanGAS strain, BacTiter-Glo luminescence; inhibition, % at 7.5 µM; 6 h; hit rate 1.3% among 300,000;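 active = mean replicate score, as percent of positive control median, at least 50; inconclusive = mean below 50 but one replicate at or above 50; inactive = mean and every replicate below 50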;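 note: strain carries kanamycin resistance gene driven by streptokinase promoter and grows in 40 µg/ml kanamycin; loss of luminescence reflects streptokinase promoter inhibition or plain growth inhibition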
FN deposition inh = inhibitors of fibronectin matrix deposition, primary screen, AH1F cells, Alexa488-fibronectin fluorescence, plate reader; AH1F fibroblasts, overnight; AID 743247, 2014; hit rate 0.086% among 350,000; inhibition, % at 12.6 µM;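 active = mean inhibition across replicates of 30% or more, regardless of how many single replicates reach that level; inconclusive = mean under 30% yet at least half of replicates reach 30%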
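Material: AH1F fibroblast monolayer depositing Alexa488-labelled fibronectin into matrix | Input: 10000 AH1F cells/well | Medium: DMEM plus 2% serum, read in PBS | Reagent: Alexa488-fibronectin, 24 nM final in well | Compound dosing: One dose per compound, pinned | Schedule: 1 h adhesion, overnight exposure | Measured by: Fluorescence at 485 nm excitation, 525 nm emission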
PglD inh = C. jejuni PglD acetyltransferase inhibitors, primary screen, biochemical, DTNB colorimetric, single point; UDP-N-acetylbacillosamine N-acetyltransferase PglD (Campylobacter jejuni); purified PglD enzyme, DTNB colorimetric CoA detection; inhibition, % at 12.5 µM; hit rate 0.098% among 360,000; AID 602405, 2012; in the data active = inhibition above about 16%, passing the limit was not always enough; inconclusive = no clear call, values can overlap the other calls
CSC inhib = cancer stem cell viability inhibitors, primary screen, luminescence; cancer stem cell-like cells viability; inhibition, % at 7.5 µM; hit rate 1.1% among 300,000; in the data active = inhibition above about 75%; inconclusive = no clear call, values can overlap the other calls; tested in HMLE shEcad cells
Hits are given with their value; . = inactive; ? = inconclusive; / = no result shown; + = active, no number.

SMILES	Rtt109 HAT inh	PfHsp90 set2	SKKanGAS inh	FN deposition inh	PglD inh	CSC inhib
Cc1cccc(NC(=O)Nc2ccc3c(c2)C(=O)N(C)[C@@H]2CC[C@H](CC(=O)O)O[C@H]2CO3)c1	/	/	/	.	.	/
COc1cc(NC(=O)C2=C(N3CCOCC3)/C(=C/c3ccc(Cl)cc3)CC2)cc(OC)c1OC	.	.	.	.	/	.
CCC[C@@H](CN[C@@H](CNC)C(C)C)NCCCCc1ccccc1	.	.	.	.	.	.
Cc1ccc(/C=C2/Sc3ccc(C(=O)N4CCN(c5ccccn5)CC4)cc3NC2=O)cc1	.	.	67	.	.	.
Cc1ccc(NNC(=O)c2c(C)noc2C)cc1Cl	.	.	.	.	/	98
CCOc1ccc(/C=N/N(C)c2ccccc2)cc1OC	.	.	.	/	.	/
O=C(NCC[C@@H]1CC[C@@H](NC(=O)C2CCCCC2)[C@@H](CO)O1)c1cnccn1	/	/	/	.	.	/
CCCC(=O)Nc1ccc2c(c1)OC[C@@H](C)N(Cc1cc(F)ccc1F)C[C@@H](C)[C@H](OC)CN(C)C2=O	/	/	/	.	.	/
C[C@@H]1CCCCO[C@H](CN(C)C(=O)CCCN(C)C)[C@@H](C)CN([C@H](C)CO)C(=O)c2cc(NS(=O)(=O)c3cn(C)cn3)ccc2O1	/	/	/	/	.	/
CCn1c2ccccc2c2cc(/C=N/NC(=O)c3cc(O)cc(O)c3)ccc21	.	.	.	.	.	84
COc1ccc(C2NC(=O)C(C#N)=C(S)N2c2ccccc2)cc1OC (centres undefined)	.	.	.	.	/	.
N#CC(C#N)=C1C=CC=CN1/C(=C\c1ccco1)C(=O)c1ccc(Cl)cc1	.	.	/	36	/	.
CC(C)(C)c1cc(N)n2nc(C(C)(C)C)cc2n1	53	.	.	/	/	.
COc1ccccc1N1CCN(Cc2nc(N)nc(Nc3ccc(C)c(Cl)c3)n2)CC1	.	/	76.2	.	.	.
O=C(Nc1ccccc1)N1C[C@@H]2[C@H](c3ccccc31)[C@H](CO)N2C(=O)c1ccccc1F	/	/	/	.	.	/
c1ccc(-c2nc(C3CCCCC3)c3sccc3n2)cc1	.	/	83.7	.	.	.
CC(C)c1nnc(NC(=O)CCC(=O)NCc2cccs2)s1	53.4	.	.	/	.	/
COc1cccc2c1C(=O)c1c(O)c3c(c(O)c1C2=O)CC(O)(C(C)=O)CC3OC1CC(N(C)C)C(O)C(C)O1 (centres undefined)	.	98	/	.	/	/
CCOC(=O)c1cnn(-c2nc(-c3cccc(F)c3)cs2)c1C(F)(F)F	.	.	64	.	.	.
CN(C)c1ccc(/C=C2\CCC/C(=C\c3ccccc3)C2=O)cc1	.	.	.	.	.	86
COCC(=O)N1CC(=O)N2[C@H](CO)[C@H](c3ccc(C#CC4CCCC4)cc3)[C@H]2C1	/	/	/	.	/	/
C[C@@H]1CN([C@@H](C)CO)C(=O)c2cc(C3=CCCCC3)cnc2O[C@H]1CN(C)C(=O)c1ccccc1	/	/	/	.	.	/
C=CCOC(=O)Cn1cnc2c(sc3nc(C)cc(C)c32)c1=O	.	.	.	.	.	.
C/C(=N\NC(=S)NCCc1ccccc1)c1ccc(O)cc1O	.	.	.	.	.	/
Nc1nc(NC(=O)c2ccc(Cl)cc2)nn1-c1ccccc1	.	.	.	.	/	.
SMILES	Rtt109 HAT inh	PfHsp90 set2	SKKanGAS inh	FN deposition inh	PglD inh	CSC inhib
CCc1cc2c(=O)[nH]c(-c3ccccn3)nc2s1	.	.	55	.	.	/
CC(C)C[C@H]1CNC(=O)C(=O)N1C[C@@H]1CCCN1C[C@H](CC(C)C)N1C[C@H](Cc2ccc(O)cc2)N(CCc2ccccc2)C(=O)C1=O	/	/	/	+	/	/
COc1cc2nc(NCCCN3CCN(C)CC3)n3nc(-c4ccccc4)nc3c2cc1OC	82	.	.	.	.	.
CCOc1nc(Nc2ccc([N+](=O)[O-])cc2)nc(NC(C)(C)C)n1	.	.	.	.	.	.
Cc1ccc(-c2cc(C(=O)NCc3ccco3)no2)cc1	.	.	.	/	.	.
COc1ccc(-c2ccc(SC)nn2)cc1	.	.	.	/	.	80
CCOc1ccc(C(=O)N/N=C(\c2ccccc2)c2ccccn2)cc1	.	.	68.9	/	.	.
O=C(CCc1ccccc1)NC(c1cccs1)c1cc(Cl)c2cccnc2c1O (centres undefined)	.	101.4	66.8	.	/	/
COc1ccc(S(=O)(=O)Nc2ccc3c(c2)CC(=O)N([C@H](C)CO)C[C@@H](C)[C@H](CN(C)S(=O)(=O)c2ccccc2)O3)cc1	/	/	/	/	.	/
CCOc1cccc(/C=N/NC(=S)Nc2ccccc2[N+](=O)[O-])c1O	.	.	73.2	.	.	.
O=C1Nc2cc(C(=O)N3CCc4ccccc4C3)ccc2S/C1=C\c1ccccc1	.	.	.	.	.	118
CC1=NN(c2ccc([N+](=O)[O-])cc2)C(=O)/C1=C\N(C)C	.	.	56	.	/	.
O=C(N/C(=C/c1ccc(Br)cc1)C(=O)N1CCCC1)c1cccs1	.	.	.	.	/	.
O=C(Nc1ccc2c(c1)OCCO2)c1cccc2nc3ccccc3nc12	.	.	.	/	.	83
O=C(COc1ccccc1)OCc1csc(Nc2ccccc2)n1	.	.	.	.	.	.
Cc1ccc(Sc2cc(C)nc(-c3ccccn3)n2)cc1	.	.	84.7	.	.	.
COC(=O)c1ccc(NC(=S)NC(=O)c2c(-c3ccccc3)noc2C)cc1	.	.	.	.	/	.
C/C=C/c1ccc2c(c1)O[C@@H](CN(C)C(=O)CN1CCOCC1)[C@@H](C)CN([C@@H](C)CO)S2(=O)=O	/	/	/	.	.	/
Cc1oc(-c2cc(Cl)cc(Cl)c2)cc1C(=O)NCCc1ccccc1	.	.	51	.	.	.
O=C(NCC[C@H]1CC[C@@H](NC(=O)c2ccccc2F)[C@@H](CO)O1)c1ccc2c(c1)OCO2	/	/	/	.	.	/
CCc1cccc(NC(=O)C2CCCN(c3ncnc4c3nc3n4CCCCC3)C2)c1 (centres undefined)	87	.	.	.	.	.
C[C@H]1CCCCO[C@H](CN(C)S(=O)(=O)c2ccc(F)cc2)[C@@H](C)CN([C@@H](C)CO)C(=O)c2cc(NS(=O)(=O)c3ccccc3)ccc2O1	/	/	/	.	.	/
